Results as given in ChEMBL document CHEMBL3351268, “Synthesis, biological evaluation, and molecular modeling of new 3-(cyclopentyloxy)-4-methoxybenzaldehyde O-(2-(2,6-dimethylmorpholino)-2-oxoethyl) Oxime (GEBR-7b) related phosphodiesterase 4D (PDE4D) inhibitors” (J Med Chem, 2014).
Values belong to the molecule of their own block, whether it stands above or below them. The source made the active and inactive calls. The calls are words filed in the database; no cut-off is given here.

What was measured:
[1] = Genotoxicity against human HTLA-230 cells assessed as phosphorylation of histone H2AX at 100 uM after 24 hrs by Western blot analysis; type: toxicity, cell-based; conditions: htla-230, 24 h
[2] = biological target: T1, 3',5'-cyclic-AMP phosphodiesterase 4D (Homo sapiens, UniProt Q08499); assay: Inhibition of recombinant human PDE4D3 expressed in baculoviral system at 10 uM
T1 sequence (Q08499 whole entry, canonical isoform): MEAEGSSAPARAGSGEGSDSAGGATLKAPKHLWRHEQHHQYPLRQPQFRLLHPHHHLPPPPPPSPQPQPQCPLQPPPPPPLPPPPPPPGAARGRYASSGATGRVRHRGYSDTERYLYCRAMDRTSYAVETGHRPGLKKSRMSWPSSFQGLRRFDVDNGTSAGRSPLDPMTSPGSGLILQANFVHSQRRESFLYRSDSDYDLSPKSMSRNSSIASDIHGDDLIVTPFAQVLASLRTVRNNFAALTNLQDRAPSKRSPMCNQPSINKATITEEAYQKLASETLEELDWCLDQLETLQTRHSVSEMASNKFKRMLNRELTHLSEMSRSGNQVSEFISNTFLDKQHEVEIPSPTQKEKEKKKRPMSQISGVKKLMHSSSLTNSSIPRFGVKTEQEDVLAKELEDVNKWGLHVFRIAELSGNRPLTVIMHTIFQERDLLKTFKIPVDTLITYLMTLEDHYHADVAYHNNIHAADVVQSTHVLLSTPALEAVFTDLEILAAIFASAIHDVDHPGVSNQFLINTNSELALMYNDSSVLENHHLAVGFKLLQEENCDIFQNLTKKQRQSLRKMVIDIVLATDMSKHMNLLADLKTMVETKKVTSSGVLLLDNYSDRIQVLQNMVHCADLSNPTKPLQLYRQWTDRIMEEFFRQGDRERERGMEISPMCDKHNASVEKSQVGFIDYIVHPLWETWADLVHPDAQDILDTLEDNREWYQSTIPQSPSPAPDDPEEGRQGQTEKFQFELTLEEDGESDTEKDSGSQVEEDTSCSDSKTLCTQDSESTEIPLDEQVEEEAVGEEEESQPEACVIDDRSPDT
Procedure, shortened: (§1)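 Recombinant PDE4 isoform enzyme activity measured with compound at 10 μM, in duplicate; result given as % inhibition relative to control activity. PDE4D3 is recombinant human, expressed in a baculoviral system.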

[3] = biological target: T1, 3',5'-cyclic-AMP phosphodiesterase 4D; assay: Inhibition of PDE4D2 (unknown origin) at 10 uM
[4] = biological target: 3',5'-cyclic-AMP phosphodiesterase 4A (Homo sapiens) (UniProt P27815); assay: Inhibition of PDE4A4 (unknown origin) at 10 uM; procedure, shortened: as §1
Sequence of 3',5'-cyclic-AMP phosphodiesterase 4A (Homo sapiens) (P27815 whole entry): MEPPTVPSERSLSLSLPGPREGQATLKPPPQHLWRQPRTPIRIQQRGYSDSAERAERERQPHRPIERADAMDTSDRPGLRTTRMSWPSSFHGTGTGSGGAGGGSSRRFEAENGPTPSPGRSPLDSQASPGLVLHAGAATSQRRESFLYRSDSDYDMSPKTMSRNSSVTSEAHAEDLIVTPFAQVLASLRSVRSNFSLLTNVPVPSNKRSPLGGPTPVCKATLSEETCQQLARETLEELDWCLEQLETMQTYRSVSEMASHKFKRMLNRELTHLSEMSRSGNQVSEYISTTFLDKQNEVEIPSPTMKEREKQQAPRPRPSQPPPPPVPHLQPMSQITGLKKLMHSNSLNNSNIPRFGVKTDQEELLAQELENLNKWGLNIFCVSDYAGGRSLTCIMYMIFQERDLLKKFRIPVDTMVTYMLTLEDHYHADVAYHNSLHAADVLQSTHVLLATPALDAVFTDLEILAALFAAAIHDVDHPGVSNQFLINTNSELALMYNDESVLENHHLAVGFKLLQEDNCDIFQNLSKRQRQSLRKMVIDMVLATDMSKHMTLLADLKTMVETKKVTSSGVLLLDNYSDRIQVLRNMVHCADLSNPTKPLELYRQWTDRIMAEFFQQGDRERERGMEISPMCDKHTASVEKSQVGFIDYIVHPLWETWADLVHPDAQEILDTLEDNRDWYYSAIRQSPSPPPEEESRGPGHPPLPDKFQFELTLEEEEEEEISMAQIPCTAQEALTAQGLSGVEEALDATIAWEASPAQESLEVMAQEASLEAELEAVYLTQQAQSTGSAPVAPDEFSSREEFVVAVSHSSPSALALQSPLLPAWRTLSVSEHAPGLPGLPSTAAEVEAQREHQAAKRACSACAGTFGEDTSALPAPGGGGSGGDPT

Homo sapiens = species: Homo sapiens; assay: Selectivity ratio of IC50 PDE4B2 (unknown origin) for to IC50 for ecombinant human PDE4D3 expressed in baculoviral system
[5] = biological target: T2, 3',5'-cyclic-AMP phosphodiesterase 4B (Homo sapiens, UniProt Q07343); assay: Inhibition of PDE4B2 (unknown origin)
T2 sequence (Q07343 whole entry): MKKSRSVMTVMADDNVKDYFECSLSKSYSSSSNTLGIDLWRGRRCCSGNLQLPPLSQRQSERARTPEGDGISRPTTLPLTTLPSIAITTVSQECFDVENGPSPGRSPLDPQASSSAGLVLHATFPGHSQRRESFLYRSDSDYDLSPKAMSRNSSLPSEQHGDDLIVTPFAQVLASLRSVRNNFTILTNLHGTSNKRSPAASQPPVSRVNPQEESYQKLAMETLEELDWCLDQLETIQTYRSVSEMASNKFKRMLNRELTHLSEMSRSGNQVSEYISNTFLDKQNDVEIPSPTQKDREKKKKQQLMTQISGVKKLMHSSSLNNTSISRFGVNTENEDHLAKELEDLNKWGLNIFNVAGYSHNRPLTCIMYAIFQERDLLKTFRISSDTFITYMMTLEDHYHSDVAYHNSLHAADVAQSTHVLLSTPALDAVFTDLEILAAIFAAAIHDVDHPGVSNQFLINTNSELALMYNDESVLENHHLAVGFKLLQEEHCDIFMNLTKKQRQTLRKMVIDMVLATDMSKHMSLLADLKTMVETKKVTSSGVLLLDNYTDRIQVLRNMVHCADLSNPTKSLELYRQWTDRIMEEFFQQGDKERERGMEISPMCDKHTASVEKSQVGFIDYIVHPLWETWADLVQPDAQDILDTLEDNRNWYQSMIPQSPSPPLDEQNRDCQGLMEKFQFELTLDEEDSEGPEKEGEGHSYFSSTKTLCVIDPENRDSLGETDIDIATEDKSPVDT

[6] = biological target: T2, 3',5'-cyclic-AMP phosphodiesterase 4B; assay: Inhibition of PDE4B2 (unknown origin) at 10 uM; procedure, shortened: as §1
[7] = Cytotoxicity against human HTLA-230 cells at 100 uM after 24 hrs by lactate dehydrogenase release assay; type: cell-based; conditions: htla-230, 24 h
Procedure, shortened: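 HTLA human neuronal cells exposed 24 h to 100 μM test compound; cytotoxicity read as lactate-dehydrogenase release.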

[8] = biological target: T1, 3',5'-cyclic-AMP phosphodiesterase 4D; assay: Inhibition of PDE4D3 (unknown origin) at 10 uM; procedure, shortened: as §1
[9] = biological target: T1, 3',5'-cyclic-AMP phosphodiesterase 4D; assay: Inhibition of recombinant human PDE4D3 expressed in baculoviral system
Procedure, shortened: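 Recombinant PDE4 isoform enzyme (PDE4D3: recombinant human, baculoviral expression) tested at five concentrations over 5 × 10−8–10−4 M, in duplicate. IC50 obtained by nonlinear regression of the inhibition curve with Hill equation fitting.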

[10] = biological target: T1, 3',5'-cyclic-AMP phosphodiesterase 4D; assay: Inhibition of PDE4D1 (unknown origin) at 10 uM
[11] = biological target: T1, 3',5'-cyclic-AMP phosphodiesterase 4D; assay: Inhibition of PDE4D3 in human HTLA230 cells assessed as accumulation of intracellular cAMP pretreated at 100 uM for 10 min before forskolin addition measured after 20 mins by enzyme immunoassay; type: cell-based
Procedure, shortened: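 cAMP accumulation in HTLA cells treated 30 min with compound. Where indicated, forskolin was added during the last 20 min to raise basal cAMP. Intracellular cAMP measured by cAMP-specific enzymatic immunoassay.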

inhibition [2]: 83% | inhibition [3]: 62% | inhibition [4]: 41% | Ratio IC50 (Homo sapiens): 2.6 | IC50 [5]: 1600 nM | inhibition [6]: 62% | inhibition [8]: 83% | IC50 [9]: 660 nM | inhibition [10]: 75%
SMILES: COc1ccc(/C=N/N2CCOCC2)cc1OC1CCCC1
Activity [1]: Non-toxic | Activity [7]: 0.04%

inhibition [2]: 30%
SMILES: COc1ccc(/C=N/OCC(=O)N2CCC(O)CC2)cc1OC1CCCC1

inhibition [2]: 16%
SMILES: COc1ccc(/C=C/C(=O)N2CC(C)OC(C)C2)cc1OC1CCCC1 (stereo not given)

inhibition [2]: 12%
SMILES: COc1ccc(/C=N/OCC(CN2CCC(OC(C)=O)CC2)OC(C)=O)cc1OC1CCCC1 (stereo not given)

inhibition [2]: 12%
SMILES: COc1ccc(CCC(=O)N2CCC(O)CC2)cc1OC1CCCC1

SMILES: COc1ccc(/C=N/OCC(=O)N2CC(C)OC(C)C2)cc1OC1CCCC1 (stereo not given)
Activity [1]: Non-toxic | Activity [7]: 0.14%

inhibition [2]: 22%
SMILES: COc1ccc(/C=C/C(=O)N2CCC(O)CC2)cc1OC1CCCC1

inhibition [2]: 80% | inhibition [3]: 74% | inhibition [4]: 41% | Ratio IC50 (Homo sapiens): 90 | IC50 [5]: 18000 nM | inhibition [6]: 51% | inhibition [8]: 80% | IC50 [9]: 210 nM | inhibition [10]: 65%
SMILES: COc1ccc(/C=N/OCC(O)CNN2CC(C)OC(C)C2)cc1OC1CCCC1 (stereo not given)
Activity [1]: Non-toxic | Activity [7]: 0.75%

inhibition [2]: 7%
SMILES: COc1ccc(CCC(=O)N2CCOCC2)cc1OC1CCCC1

inhibition [11]: Active | inhibition [2]: 65% | inhibition [4]: 10% | inhibition [6]: 5% | inhibition [8]: 65% | IC50 [9]: 1790 nM
SMILES: COc1ccc(/C=N/OCC(O)CN2CCC(O)CC2)cc1OC1CCCC1 (stereo not given)
Activity [1]: Non-toxic | Activity [7]: 1.2%

inhibition [2]: 75% | inhibition [3]: 53% | inhibition [4]: 29% | inhibition [6]: 47% | inhibition [8]: 75% | IC50 [9]: 1550 nM | inhibition [10]: 68%
SMILES: COc1ccc(/C=N/N2CC(C)OC(C)C2)cc1OC1CCCC1 (stereo not given)
Activity [1]: Non-toxic | Activity [7]: 0.01%

inhibition [2]: 31% | inhibition [3]: 9% | inhibition [8]: 31% | inhibition [10]: 18%
SMILES: COc1ccc(C(=O)N2CC(C)OC(C)C2)cc1OC1CCCC1 (stereo not given)

inhibition [2]: 49%
SMILES: COc1ccc(/C=N/OCCC(=O)N2CCOCC2)cc1OC1CCCC1

inhibition [2]: 0%
SMILES: COc1ccc(C(=O)NN2CC(C)OC(C)C2)cc1OC1CCCC1 (stereo not given)

inhibition [2]: 32% | inhibition [3]: 32% | inhibition [8]: 32% | inhibition [10]: 49%
SMILES: COc1ccc(C(=O)NN2CCOCC2)cc1OC1CCCC1

SMILES: COc1cc([C@@H]2c3cc4c(cc3[C@@H](O[C@@H]3O[C@@H]5CO[C@@H](C)O[C@H]5[C@H](O)[C@H]3O)[C@H]3COC(=O)[C@H]23)OCO4)cc(OC)c1O [ETOPOSIDE]
Activity [1]: Toxic

inhibition [2]: 10%
SMILES: COc1ccc(CCC(=O)N2CC(C)OC(C)C2)cc1OC1CCCC1 (stereo not given)

inhibition [2]: 56% | inhibition [4]: 33% | inhibition [6]: 34% | inhibition [8]: 56% | IC50 [9]: 1260 nM
SMILES: COc1ccc(/C=N/OCC(O)CNN2CCOCC2)cc1OC1CCCC1 (stereo not given)
Activity [1]: Non-toxic | Activity [7]: 0.01%

inhibition [2]: 20%
SMILES: COc1ccc(C(=O)N2CCC(O)CC2)cc1OC1CCCC1

inhibition [2]: 24%
SMILES: COc1ccc(/C=N/OCCC(=O)N2CC(C)OC(C)C2)cc1OC1CCCC1 (stereo not given)

inhibition [2]: 45%
SMILES: COc1ccc(C(=O)N2CCOCC2)cc1OC1CCCC1

inhibition [2]: 25%
SMILES: COc1ccc(/C=C/C(=O)N2CCOCC2)cc1OC1CCCC1
